# Measured values from different studies.
# Lines come from different studies, so protocols differ.
# Target: Epithelial discoidin domain-containing receptor 1 (DDR1, Homo sapiens, UniProt Q08345)
SMILES,effect on,technique,concentration,remaining binding [%]
CNC(=O)Nc1ccc2c(c1)CC[C@@]21OC(=O)N(CC(=O)N(Cc2ccc(F)cc2)[C@@H](C)C(F)(F)F)C1=O,cell-free assay,competition with immobilised ligand,1 µM,100
COc1cnc(Nc2cccc(S(N)(=O)=O)c2)nc1N1CCN(c2ccccc2)C(=O)C1,binding,competition with immobilised ligand,1 µM,100
O=C(c1ccc(Nc2ncc(Cl)c(-c3cc4ccccc4s3)n2)cc1)N1CCC(N2CCCC2)CC1,binding,competition with immobilised ligand,1 µM,0.4
CN(C)c1ncc(F)c(-c2cnn3ncccc23)n1,binding,,1 µM,89
FC(F)(F)c1ccc2c(c1)nc(-c1cccnc1)n2C1CC1,cell-free assay,competition with immobilised ligand,1 µM,100
N[C@H]1CCN(c2nccc(-c3cnn4ncccc34)n2)C1,binding,,1 µM,100
CNC(=O)c1ccc(Nc2ncc(C(F)(F)F)c(NCc3nccnc3N(C)S(C)(=O)=O)n2)cc1,cell-free assay,competition with immobilised ligand,0.1 µM,100
C[C@@H](c1ccc(-n2cnc3c(N)ncnc32)cc1)N1CCc2nn(C)c(Cc3ccccc3)c2C1=O,binding,competition with immobilised ligand,0.1 µM,8.9
CN(CCCC(F)(F)F)c1nccc(-c2cnn3ncccc23)n1,binding,,1 µM,100
c1cncc(-c2cccc(Nc3nccc(NC4CCCCC4)n3)c2)c1,binding,competition with immobilised ligand,10 µM,27
C=CC(=O)N1CCC(C(=O)NCC(=O)N2CCN(c3nc(-c4cnc(N)nc4C(F)F)nc(N4CCOCC4)n3)CC2)CC1,binding,competition with immobilised ligand,1 µM,100
Cc1cnn2ncc(-c3ccnc(N(C)C)n3)c2c1,binding,,1 µM,100
CCCOc1ccc([C@H]2[C@H](C(=O)O)[C@@H](c3ccc4c(c3)OCO4)CN2CC(=O)Nc2c(CC)cccc2CC)cc1,cell-free assay,competition with immobilised ligand,1 µM,100
O=C(NCC1CCOCC1)c1n[nH]cc1NC(=O)c1c(F)cccc1F,binding,competition with immobilised ligand,1 µM,100
COc1ccnn2ncc(-c3ccnc(N(C)C)n3)c12,binding,,1 µM,100
CS(=O)(=O)c1cc(C2(NC(=O)c3cncc4c3cnn4-c3ccc(F)cc3)CC2)ccn1,cell-free assay,competition with immobilised ligand,1 µM,100
CC1CCCN1c1nccc(-c2cnn3ncccc23)n1 (stereo not drawn),binding,,1 µM,94
O=C(NCCCN1CCOCC1)c1ccc(Nc2ncc(Cl)c(-c3ccc(Cl)s3)n2)cc1,binding,competition with immobilised ligand,1 µM,84
CC(C)(O)c1cncc(-c2nc3ccc(F)cc3n2C2CC2)c1,cell-free assay,competition with immobilised ligand,1 µM,100
COc1cnc(Nc2cccc(S(N)(=O)=O)c2)nc1N1CCN(c2ccccc2)CC1,binding,competition with immobilised ligand,1 µM,93
O=C(c1ccc(Nc2nccc(-c3cc4ccccc4s3)n2)cc1)N1CCC(N2CCCC2)CC1,binding,competition with immobilised ligand,1 µM,2.1
